Experimental data reported in ChEMBL document CHEMBL4834447, “A gemcitabine-based conjugate with enhanced antitumor efficacy by suppressing HIF-1α expression under hypoxia” (Bioorg Med Chem, 2021).
Active and inactive are the calls of the source. No cut-off for these calls is given here.

Columns and labels:
A2780 [1] = experiment: Induction of apoptosis in human A2780 cells assessed as necrotic cells at 0.5 uM incubated for 72 hrs by annexin-V-FITC and PI staining based flow cytometry analysis (reference value: 0.98 %); assay type: functional
A2780 [2] = experiment: Induction of cell cycle arrest in human A2780 cells assessed as S phase at 0.5 uM incubated for 24 hrs by PI staining based flow cytometry analysis (reference value: 20.11 %)
A2780 [3] = experiment: (§1) Downregulation of HIF-1alpha in human A2780 cells at 1 uM incubated for 24 hrs in hypoxia condition by Western blot analysis relative to control; assay type: functional
Outline: (§2)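 A2780 cells were treated at the indicated concentrations for 24 h under hypoxia. They were lysed in Tris-Cl pH 6.8 buffer with SDS, glycerol, β-mercaptoethanol, PMSF and aprotinin, then centrifuged at 13000 rpm for 20 min at 4 °C. Proteins were resolved by SDS-PAGE and transferred to PVDF. Blots were probed for HIF-1α, p53 and GAPDH, with secondary antibody at 1:2000 for 1 h, and detected by chemiluminescence.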

A2780 [4] = experiment: Induction of cell cycle arrest in human A2780 cells assessed as G1 phase at 0.5 uM incubated for 24 hrs in hypoxic condition by PI staining based flow cytometry analysis (reference value: 56.83 %)
A2780 [5] = experiment: Cytotoxicity against human A2780 cells assessed as reduction in cell viability incubated for 72 hrs by MTT assay; assay type: functional, cell-based; settings: A2780, 72 h
Outline: (§3)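 In the MTT assay, logarithmic-phase cells were seeded at about 5 × 10⁴ cells/mL and preincubated 12 h. Cells were then exposed for 72 h at 37 °C under normoxia (20% O₂, 5% CO₂) to seven final concentrations, 1.25–80 μmol/L, diluted from DMSO stock. MTT (5 mg/mL) was added for 4 h, formazan was dissolved in DMSO, and absorbance was read at 570/630 nm. IC50 was calculated by the Bliss method; values are mean ± SD of three independent runs in duplicate.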

L02 [6] = experiment: Cytotoxicity against human L02 cells assessed as reduction in cell viability incubated for 72 hrs by MTT assay; assay type: cell-based; settings: L02, 72 h; outline: as §3
A2780 [7] = experiment: Induction of apoptosis in human A2780 cells assessed as viable cells at 0.5 uM incubated for 72 hrs by annexin-V-FITC and PI staining based flow cytometry analysis (reference value: 91.95 %); assay type: functional; settings: read-out: Activity
A2780 [8] = experiment: Induction of apoptosis in human A2780 cells assessed as late apoptotic cells at 0.5 uM incubated for 72 hrs in hypoxic condition by annexin-V-FITC and PI staining based flow cytometry analysis (reference value: 6.17 %); assay type: functional
A2780 [9] = experiment: Antitumor activity against human A2780 cells xenografted in BALB/c mouse assessed as reduction in tumor growth at 125 mg/kg, iv administered for 28 days and measured on day 28 relative to control; assay type: functional; settings: 672 h, time 28 day, read-out: TGI
Outline: (§4)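 Female BALB/c nude mice, 5 weeks old, were implanted subcutaneously in the right armpit with 10⁷ A2780 cells in 0.1 mL PBS. At 100–150 mm³ (day 19) mice were randomized (5/group) and dosed by tail-vein injection once weekly for 4 weeks. GEM-5 was given in DMF:Tween 80:5% dextrose (10:2:88); vehicle controls received 5% dextrose. Volume was measured by caliper (V = AB²/2) every 3 days. Tumors were weighed after sacrifice, giving the tumor inhibitory rate.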

A2780 [10] = experiment: Induction of cell cycle arrest in human A2780 cells assessed as S phase at 0.5 uM incubated for 24 hrs in hypoxic condition by PI staining based flow cytometry analysis (reference value: 34.79 %)
A2780 [11] = experiment: Induction of apoptosis in human A2780 cells assessed as early apoptotic cells at 0.5 uM incubated for 72 hrs in hypoxic condition by annexin-V-FITC and PI staining based flow cytometry analysis (reference value: 9.74 %); assay type: functional
A2780 [12] = experiment: Induction of cell cycle arrest in human A2780 cells assessed as G2/M phase at 0.5 uM incubated for 24 hrs by PI staining based flow cytometry analysis (reference value: 4.66 %)
A2780 [13] = experiment: Upregulation of p53 in human A2780 cells at 0.1 to 1 uM incubated for 24 hrs in hypoxia condition by Western blot analysis; assay type: functional, cell-based; settings: dose 0.1-1 µM; outline: as §2
L02 [14] = experiment: Cytotoxicity against human L02 cells assessed as reduction in cell viability incubated for 72 hrs in hypoxic condition by MTT assay; assay type: cell-based; settings: L02, 72 h
A2780 [15] = experiment: Induction of cell cycle arrest in human A2780 cells assessed as G1 phase at 0.5 uM incubated for 24 hrs by PI staining based flow cytometry analysis (reference value: 75.23 %)
A2780 [16] = experiment: Antitumor activity against human A2780 cells xenografted in BALB/c mouse assessed as reduction in tumor volume at 125 mg/kg, iv administered for 28 days and measured on day 28 relative to control; assay type: functional; parameters: scale not given: the % may be the effect or the level left; settings: time 28 day; outline: as §4
A2780 [17] = experiment: Induction of apoptosis in human A2780 cells assessed as early apoptotic cells at 0.5 uM incubated for 72 hrs by annexin-V-FITC and PI staining based flow cytometry analysis (reference value: 5.35 %); assay type: functional
A549 [18] = experiment: Cytotoxicity against human A549 cells assessed as reduction in cell viability incubated for 72 hrs in hypoxic condition by MTT assay; assay type: functional, cell-based; settings: A549, 72 h
Outline: (§5)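 For the hypoxic MTT assay, cells were seeded at about 5 × 10⁴ cells/mL and preincubated 12 h under hypoxia (1% O₂, 5% CO₂, 94% N₂). They were then treated for 72 h at 37 °C with final concentrations of 1.25–80 μmol/L. MTT was added for 4 h and absorbance read at 570/630 nm. IC50 was obtained by the Bliss method; tests were repeated three times.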

MCF7 [19] = experiment: Cytotoxicity against human MCF7 cells assessed as reduction in cell viability incubated for 72 hrs by MTT assay; assay type: functional, cell-based; settings: MCF7, 72 h; outline: as §3
[20] = Toxicity in BALB/c mouse xenografted with human A2780 cells assessed as effect on body weight at 125 mg/kg, iv administered for 28 days and measured on day 28; assay type: organism-based; settings: in vivo, 672 h, time 28 day
Outline: (§6)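 The A2780 subcutaneous xenograft was set up in female BALB/c nude mice. Weekly i.v. tail-vein dosing ran for 4 weeks, starting at 100–150 mm³ tumor size (5 mice/group), with DMF:Tween 80:5% dextrose (10:2:88) as the formulation and a 5% dextrose vehicle control. Body weight was recorded every three days over 28 days.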

A2780 [21] = experiment: Induction of apoptosis in human A2780 cells assessed as necrotic cells at 0.5 uM incubated for 72 hrs in hypoxic condition by annexin-V-FITC and PI staining based flow cytometry analysis (reference value: 3.04 %); assay type: functional
A2780 [22] = experiment: Induction of apoptosis in human A2780 cells assessed as late apoptotic cells at 0.5 uM incubated for 72 hrs by annexin-V-FITC and PI staining based flow cytometry analysis (reference value: 1.71 %); assay type: functional
A2780 [23] = experiment: Cytotoxicity against human A2780 cells assessed as reduction in cell viability incubated for 72 hrs in hypoxic condition by MTT assay; assay type: functional, cell-based; settings: A2780, 72 h; outline: as §5
A2780 [24] = experiment: Induction of apoptosis in human A2780 cells assessed as viable cells at 0.5 uM incubated for 72 hrs in hypoxic condition by annexin-V-FITC and PI staining based flow cytometry analysis (reference value: 81.05 %); assay type: functional; settings: read-out: Activity
A549 [25] = experiment: Cytotoxicity against human A549 cells assessed as reduction in cell viability incubated for 72 hrs by MTT assay; assay type: functional, cell-based; settings: A549, 72 h; outline: as §3
A2780 [26] = experiment: Induction of cell cycle arrest in human A2780 cells assessed as G2/M phase at 0.5 uM incubated for 24 hrs in hypoxic condition by PI staining based flow cytometry analysis (reference value: 8.38 %)
A549 [27] = experiment: Potency index, ratio of IC50 of GEM to IC50 of compound for cytotoxicity against human A549 cells assessed as reduction in cell viability incubated for 72 hrs by MTT assay; assay type: functional
Outline: (§7)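 The fold value is the IC50 of gemcitabine divided by the compound's IC50. Both IC50s come from 72 h normoxic MTT assays (1.25–80 μmol/L, Bliss method, three independent runs).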

MCF7 [28] = experiment: Potency index, ratio of IC50 of GEM to IC50 of compound for cytotoxicity against human MCF7 cells assessed as reduction in cell viability incubated for 72 hrs by MTT assay; assay type: functional; outline: as §7
A2780 [29] = experiment: Antitumor activity against human A2780 cells xenografted in BALB/c mouse assessed as reduction in tumor hypoxia at 271 mg/kg, iv administered for 28 days and measured on day 28 by DAPI staining based confocal microscopic analysis; assay type: functional, organism-based; settings: time 28.0 day
Outline: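 Tumor sections from the weekly i.v.-dosed A2780 xenograft mice were stained for hypoxia with the pimonidazole kit. This used FITC anti-pimonidazole antibody (1:100) plus HRP rabbit anti-FITC secondary (1:100), with DAPI for nuclei. Green hypoxic areas were imaged by confocal microscopy. Three independent experiments were run.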

A2780 [30] = experiment: Antitumor activity against human A2780 cells xenografted in BALB/c mouse assessed as reduction in tumor volume at 271 mg/kg, iv administered for 28 days and measured on day 28 relative to control; assay type: functional; parameters: scale not given: the % may be the effect or the level left; settings: time 28 day; outline: as §4
[31] = Toxicity in BALB/c mouse xenografted with human A2780 cells assessed as effect on body weight at 271 mg/kg, iv administered for 28 days and measured on day 28; assay type: organism-based; settings: in vivo, 672 h, time 28 day; outline: as §6
A2780 [32] = experiment: Downregulation of HIF-1alpha in human A2780 cells incubated for 24 hrs in hypoxia condition by Western blot analysis; assay type: functional, cell-based; settings: dose 0.1-1 µM; outline: as §2
A2780 [33] = experiment: Antitumor activity against human A2780 cells xenografted in BALB/c mouse assessed as reduction in tumor growth at 271 mg/kg, iv administered for 28 days and measured on day 28 relative to control; assay type: functional; settings: 672 h, time 28 day, read-out: TGI; outline: as §4
A2780 [34] = experiment: Potency index, ratio of IC50 of GEM to IC50 of compound for cytotoxicity against human A2780 cells assessed as reduction in cell viability incubated for 72 hrs by MTT assay; assay type: functional; outline: as §7
[35] = as §1; assay type: functional; outline: as §2

SMILES | Activity (A2780 [1]) [%] | Activity (A2780 [2]) [%] | Activity (A2780 [4]) [%] | IC50 (A2780 [5]) [µM] | IC50 (L02 [6]) [µM] | viability at 0.5 µM (A2780 [7]) [%] | Activity (A2780 [8]) [%] | inhibition in vivo at 125 mg/kg (A2780 [9]) [%] | Activity (A2780 [10]) [%] | Activity (A2780 [11]) [%] | Activity (A2780 [12]) [%] | Activity (A2780 [13]) | IC50 (L02 [14]) [µM] | Activity (A2780 [15]) [%] | Activity (A2780 [16]) [%] | Activity (A2780 [17]) [%] | IC50 (A549 [18]) [µM] | IC50 (MCF7 [19]) [µM] | IC50 (A2780 [23]) [µM] | IC50 (A549 [25]) [µM] | further results
Cl.Nc1ccn([C@@H]2O[C@H](CO)[C@@H](O)C2(F)F)c(=O)n1 [GEMCITABINE HYDROCHLORIDE] | 8.98 | 51.54 | 37.21 | 1.25 | 11.9 | 51.6 | 19.51 | 69.7 | 60.08 | 25 | 5.95 | Dose-Dependent Effect | 4.51 | 42.51 | 29.37 | 5.02 | 14.7 | 6.35 | 1.38 | 2.31 | Activity (A2780 [3]): inactive; Activity [20]: Non-Toxic; Activity (A2780 [21]): 2.44%; Activity (A2780 [22]): 34.42%; viability at 0.5 µM (A2780 [24]): 53%; Activity (A2780 [26]): 2.7%
Nc1ccn([C@@H]2O[C@H](COC(=O)CCC(=O)OCc3ccc(-c4nn(Cc5ccccc5)c5ccccc45)o3)[C@@H](O)C2(F)F)c(=O)n1 | 12.08 | 63.02 | 19.37 | 0.13 | 4.43 | 35.2 | 32.41 | 55.1 | 72.64 | 48.48 | 19.24 | Dose-Dependent Effect | 3.04 | 17.74 | 46.09 | 3.85 | 3.03 | 2.6 | 0.03 | 0.37 | Ratio IC50 (A549 [27]): 6.2; Ratio IC50 (MCF7 [28]): 2.4; Activity (A2780 [29]): Active; Activity (A2780 [30]): 36.61%; Activity [31]: Non-Toxic; Activity (A2780 [32]): Dose-Dependent Effect; Activity [20]: Non-Toxic; Activity (A2780 [21]): 1.13%; inhibition in vivo at 271 mg/kg (A2780 [33]): 64.6%; Activity (A2780 [22]): 48.82%; Ratio IC50 (A2780 [34]): 9.6; viability at 0.5 µM (A2780 [24]): 18%; Activity (A2780 [26]): 7.99%
OCc1ccc(-c2nn(Cc3ccccc3)c3ccccc23)o1 |  |  |  | > 80 | > 80 |  |  |  |  |  |  | inactive | 26.6 |  |  |  | 25.6 | > 80 | 20.4 | > 80 | Activity [35]: 50%
